Measurements from ChEMBL document CHEMBL5678808, “Human target validation of phosphoinositide 3-kinase (PI3K)β: effects on platelets and insulin sensitivity, using AZD6482 a novel PI3Kβ inhibitor” (J Thromb Haemost, 2012).
The source made the active and inactive calls. The calls are words filed in the database; no cut-off is given here.

Legend:
[1] = biological target: Phosphatidylinositol 4,5-bisphosphate 3-kinase catalytic subunit beta isoform (Homo sapiens, UniProt P42338); assay: Inhibition of recombinant human PI3Kbeta using PIP2 as substrate preincubated for 20 mins followed by substrate and ATP addition and measured after 20 mins by biotinylated-PIP3 based alphascreen assay
Sequence of Phosphatidylinositol 4,5-bisphosphate 3-kinase catalytic subunit beta isoform (P42338 whole entry, canonical isoform): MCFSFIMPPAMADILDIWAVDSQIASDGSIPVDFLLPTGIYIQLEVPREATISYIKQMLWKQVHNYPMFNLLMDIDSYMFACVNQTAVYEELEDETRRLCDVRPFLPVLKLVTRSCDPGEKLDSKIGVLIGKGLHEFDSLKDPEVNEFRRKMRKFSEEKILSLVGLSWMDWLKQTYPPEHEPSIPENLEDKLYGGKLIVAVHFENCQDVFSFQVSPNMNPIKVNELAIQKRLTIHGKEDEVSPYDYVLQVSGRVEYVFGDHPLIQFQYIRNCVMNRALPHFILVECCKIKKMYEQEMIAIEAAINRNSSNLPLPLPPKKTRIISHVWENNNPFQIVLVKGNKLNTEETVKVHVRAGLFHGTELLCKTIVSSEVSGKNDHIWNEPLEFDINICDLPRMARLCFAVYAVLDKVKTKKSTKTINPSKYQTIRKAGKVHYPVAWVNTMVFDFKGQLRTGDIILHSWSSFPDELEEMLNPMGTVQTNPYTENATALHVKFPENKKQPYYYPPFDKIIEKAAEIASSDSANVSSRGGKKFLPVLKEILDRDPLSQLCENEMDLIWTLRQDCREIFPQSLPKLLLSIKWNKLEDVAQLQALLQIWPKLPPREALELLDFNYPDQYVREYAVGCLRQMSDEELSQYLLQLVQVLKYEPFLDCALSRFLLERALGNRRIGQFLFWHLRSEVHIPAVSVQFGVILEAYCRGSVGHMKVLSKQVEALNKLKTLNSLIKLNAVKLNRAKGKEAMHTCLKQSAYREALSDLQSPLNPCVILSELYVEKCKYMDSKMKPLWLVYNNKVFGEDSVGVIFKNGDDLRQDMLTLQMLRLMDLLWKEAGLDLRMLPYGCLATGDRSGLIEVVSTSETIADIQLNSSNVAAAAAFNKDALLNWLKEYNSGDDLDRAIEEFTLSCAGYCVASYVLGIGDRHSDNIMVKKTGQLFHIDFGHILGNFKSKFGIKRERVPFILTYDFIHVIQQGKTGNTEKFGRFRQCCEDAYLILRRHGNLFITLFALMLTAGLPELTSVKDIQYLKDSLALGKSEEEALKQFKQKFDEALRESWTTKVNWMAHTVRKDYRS

[2] = biological target: Phosphatidylinositol 4,5-bisphosphate 3-kinase catalytic subunit alpha isoform (Homo sapiens, UniProt P42336); assay: Inhibition of recombinant human PI3Kalpha using PIP2 as substrate preincubated for 20 mins followed by substrate and ATP addition and measured after 20 mins by biotinylated-PIP3 based alphascreen assay
Sequence of Phosphatidylinositol 4,5-bisphosphate 3-kinase catalytic subunit alpha isoform (P42336 whole entry, canonical isoform): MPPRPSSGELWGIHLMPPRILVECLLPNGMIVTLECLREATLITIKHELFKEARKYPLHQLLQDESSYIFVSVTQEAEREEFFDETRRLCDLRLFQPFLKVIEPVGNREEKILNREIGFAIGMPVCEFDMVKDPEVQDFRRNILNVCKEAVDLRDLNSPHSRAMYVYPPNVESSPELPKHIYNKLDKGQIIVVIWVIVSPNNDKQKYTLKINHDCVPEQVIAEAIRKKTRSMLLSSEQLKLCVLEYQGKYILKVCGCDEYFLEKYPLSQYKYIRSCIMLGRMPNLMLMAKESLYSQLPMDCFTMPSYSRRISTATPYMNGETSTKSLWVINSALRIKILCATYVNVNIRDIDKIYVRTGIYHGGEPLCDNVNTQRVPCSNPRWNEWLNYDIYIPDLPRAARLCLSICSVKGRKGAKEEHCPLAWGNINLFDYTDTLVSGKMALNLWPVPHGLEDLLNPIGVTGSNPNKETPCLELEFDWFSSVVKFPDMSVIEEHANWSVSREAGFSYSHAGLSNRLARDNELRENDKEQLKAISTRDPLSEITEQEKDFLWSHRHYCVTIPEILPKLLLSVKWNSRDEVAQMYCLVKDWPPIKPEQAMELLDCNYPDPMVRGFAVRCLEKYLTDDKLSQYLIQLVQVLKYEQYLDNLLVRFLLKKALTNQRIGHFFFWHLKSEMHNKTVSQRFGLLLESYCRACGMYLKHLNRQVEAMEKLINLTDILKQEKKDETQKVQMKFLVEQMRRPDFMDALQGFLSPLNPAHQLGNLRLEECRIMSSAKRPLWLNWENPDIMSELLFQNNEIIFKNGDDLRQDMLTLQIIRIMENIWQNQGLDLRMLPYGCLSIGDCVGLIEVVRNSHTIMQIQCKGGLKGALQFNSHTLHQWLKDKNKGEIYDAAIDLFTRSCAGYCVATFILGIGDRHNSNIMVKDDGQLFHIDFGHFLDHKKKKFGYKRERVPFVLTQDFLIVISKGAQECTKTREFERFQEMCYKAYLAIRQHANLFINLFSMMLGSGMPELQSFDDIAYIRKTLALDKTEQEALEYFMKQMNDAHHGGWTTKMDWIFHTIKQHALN

Rattus norvegicus = assay: Effect on insulin resistance in iv dosed Sprague-Dawley rat assessed as plasma concentration required to show relative HOMA index of 3; assay type: functional, organism-based
Homo sapiens [3] = organism: Homo sapiens; assay: Inhibition of PI3Kalpha/beta/gamma/delta in human platelet rich plasma assessed as reduction in TRAP-induced platelet aggregation at 5 uM preincubated for 10 mins followed by TRAP addition and measured after 5 mins by light transmission aggregometry; assay type: cell-free; details: time 15.0 min
Outline: (§1)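 Venous blood from healthy human donors, citrate-anticoagulated; undiluted platelet-rich plasma tested in an in-house 96-well plate light transmission aggregometry assay. Agonist concentration-response curves run without and with inhibitor. Values are means, n = 4.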

Homo sapiens [4] = organism: Homo sapiens; assay: Inhibition of PI3Kalpha/beta/gamma/delta in human platelet rich plasma assessed as reduction in ADP-induced platelet aggregation at 5 uM preincubated for 10 mins followed by ADP addition and measured after 5 mins by light transmission aggregometry; assay type: cell-free; details: time 15.0 min; outline: as §1
Homo sapiens [5] = organism: Homo sapiens; assay: Inhibition of PI3Kalpha/beta/gamma/delta in human platelet rich plasma assessed as reduction in collagen-induced platelet aggregation at 5 uM preincubated for 10 mins followed by collagen addition and measured after 10 mins by light transmission aggregometry; assay type: cell-free; details: time 20.0 min; outline: as §1

Compound	IC50 [1] [nM]	IC50 [2] [nM]	Cp (Rattus norvegicus) [µM]	inhibition (Homo sapiens [3])	inhibition (Homo sapiens [4])	inhibition (Homo sapiens [5])
Cc1cc(F)ccc1Oc1cccc2c(=O)cc(N3CCOCC3)[nH]c12	160	22800	> 40			
CC(=O)Nc1nc(C)c(-c2cnc(Cl)c(NS(C)(=O)=O)c2)s1	110	10	0.3			
COC[C@H]1OC(=O)c2coc3c2[C@@]1(C)C1=C(C3=O)[C@@H]2CCC(=O)[C@@]2(C)C[C@H]1OC(C)=O				Active	Active	Active
Cc1cc(C(C)Nc2ccccc2C(=O)O)c2nc(N3CCOCC3)cc(=O)n2c1 (stereo not given)			30			
